Bioassay records as filed in PubChem.
OX1R antag-1: antagonists of human orexin 1 receptor; O43613; CHO/OX1R cells, Fluo-8 calcium fluorescence, orexin A; inhibition, % at 5 µM; 330,000 compounds, 0.43% hits;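 active means inhibition above its plate's threshold, mean inhibition of all tested compounds on the plate plus 3 SD, cut at about 37% in these data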;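 further: 0% = orexin A challenge wells and 100% = SB-334867-A antagonist wells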
Target sequence (O43613 whole entry, looked up): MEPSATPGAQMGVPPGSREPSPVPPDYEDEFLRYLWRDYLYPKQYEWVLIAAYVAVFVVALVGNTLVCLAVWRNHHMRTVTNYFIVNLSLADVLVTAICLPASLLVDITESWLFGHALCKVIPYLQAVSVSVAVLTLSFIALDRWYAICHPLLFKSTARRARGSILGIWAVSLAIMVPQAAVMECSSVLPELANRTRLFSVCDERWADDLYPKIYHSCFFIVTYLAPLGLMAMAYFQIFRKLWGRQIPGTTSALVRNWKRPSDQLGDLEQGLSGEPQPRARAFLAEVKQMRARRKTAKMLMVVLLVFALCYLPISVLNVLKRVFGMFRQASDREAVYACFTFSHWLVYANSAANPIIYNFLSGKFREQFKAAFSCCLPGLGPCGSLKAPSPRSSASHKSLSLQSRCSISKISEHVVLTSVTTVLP
OX1R antag-2: antagonists of human orexin 1 receptor (OX1R). O43613. OX1R-expressing cells, FRET antagonist read-out. inhibition, % at 6.6 µM. 330,000 compounds, 1.8% hits; in the data active means inhibition mostly above about 38%, no sharp cut-off; inactive means mostly below about 40%;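 further: 0% = agonist challenge alone and 100% = reference antagonist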
GPR7 antag: blocks human GPR7 receptor signaling. P48145. GPR7-expressing cells, fluorescence antagonist assay. inhibition, % at 4.4 µM. 290,000 compounds, 1.1% hits. AID 1861; in the data active means inhibition above about 16%, passing the limit was not always enough;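 further: cells stimulated with the agonist NPW; 0% = agonist with vehicle and 100% = vehicle without agonist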
Target sequence (P48145 whole entry, looked up): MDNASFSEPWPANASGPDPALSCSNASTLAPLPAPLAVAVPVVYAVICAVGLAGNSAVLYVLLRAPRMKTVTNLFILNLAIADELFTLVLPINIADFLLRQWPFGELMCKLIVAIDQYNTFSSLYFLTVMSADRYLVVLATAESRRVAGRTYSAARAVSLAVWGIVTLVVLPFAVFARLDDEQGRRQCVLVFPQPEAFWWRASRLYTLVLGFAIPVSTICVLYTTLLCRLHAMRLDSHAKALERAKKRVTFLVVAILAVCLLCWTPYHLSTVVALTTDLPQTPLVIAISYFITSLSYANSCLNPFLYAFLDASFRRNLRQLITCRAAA
TAAR1 antagonist: human TAAR1 antagonism | CHO RD-HGA16 TAAR1, Fluo-8 calcium fluorescence, antagonist | 360,000 compounds, 1.5% hits | inhibition, % at 3 µM | AID 624466;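 active means inhibition above a per-plate cutoff, the mean inhibition of test compounds on that plate plus 3 SD, cut at about 49% in these data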;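 further: 0% = DMSO plus EC80 beta-PEA response and 100% = DMSO alone without agonist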
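Test system – hTAAR1-expressing CHO RD-HGA16 cells, Gα16-coupled · Reagent – β-PEA at EC80 concentration, post-compound challenge · Compound dosing – 3 µM, single point · Timing – 140 s kinetic read after compound, 140 s after agonist · Detection – Fluo-8 intracellular calcium dye fluorescence, real-time kinetic reads · Control set – DMSO and EC80 PEA controls · Repeats – n of 1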
TAAR1 agonist: agonists of human TAAR1; Q96RJ0; CHO RD-HGA16 TAAR1, Fluo-8 calcium fluorescence; vehicle wells 0%, saturating PEA agonist 100%; activation, % at 3 µM; 360,000 compounds, 0.99% hits;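 active means activation above the mean activation of all test compounds in the run plus 3 SD, cut at about 38% in these data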
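System: CHO RD-HGA16 cells carrying human TAAR1 plus Gα16; Incubation: 17-24 h seeding, 75 min 37 °C dye, 30 min RT; Measured by: Fluo-8 fluorescence, 5 s baseline then 140 s kinetic read; Control set: DMSO and PEA EC100; Replication: single well for each compound.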
CHO parental Ca: counter-screen for OX1R antagonists: effect in parental CHO cells. inhibition, % at 5.6 µM. AID 463079. 330,000 compounds, 0.63% hits. parental CHO-K1, ATP-induced calcium, Fluo-8 fluorescence;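 active means inhibition above that plate's mean sample inhibition plus 3 SD, cut at about 26% in these data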;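 further: 0% = ATP-challenged DMSO wells and 100% = DMSO wells without ATP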
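Test system: parental CHO cells; detection: calcium-sensitive Fluo-8 fluorescence; evaluation: percent inhibition of calcium signal; also added: ATP as calcium-mobilizing challenge; repeats: one well per compound; control set: ATP-challenged DMSO wells low, unchallenged DMSO wells high; compound: single nominal dose of 5.6 µM per compound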
OX1R Fluo8 conf: OX1R (human) antagonism, confirmed; shares compounds with OX1R antag-1; CHO/OX1R cells, orexin A calcium Fluo-8 fluorescence; inhibition, % at 5 µM; 1,100 compounds, 38% hits; in the data active means inhibition above about 29%;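 further: 0% = agonist challenge alone and 100% = reference antagonist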
CHO Ca counter: signal in parental CHO cells, OX1R antagonist counter-screen. shares compounds with OX1R antag-1. parental CHO-K1, ATP-induced calcium, Fluo-8 fluorescence. inhibition, % at 5.6 µM. 1,100 compounds, 9.3% hits;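 active means inhibition above a per-plate limit, the mean inhibition of that plate's test compounds plus 3 SD, cut at about 25% in these data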;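 further: 0% = ATP challenge with DMSO and 100% = DMSO without ATP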
OX1R HTRF confirm: OX1R (human) antagonism, HTRF confirmed. 1,800 compounds, 49% hits. OX1R-expressing cells, HTRF antagonist assay. inhibition, % at 6.6 µM. shares compounds with OX1R antag-2. AID 492964; in the data active means inhibition above about 55%;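 further: CHO cells expressing OX1R stimulated with orexin A at about EC80; 0% = agonist challenge alone and 100% = reference antagonist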
CHO-K1 HTRF: counter-screen for OX1R antagonists: effect in parental CHO-K1 cells | inhibition, % at 6.6 µM | shares compounds with OX1R antag-2 | HTRF counterscreen | 1,800 compounds, 48% hits | AID 493232; in the data active means inhibition above about 17%;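 further: 0% = agonist challenge with vehicle and 100% = vehicle alone without agonist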
Active calls of the source: *; nt = no result shown. Most compounds without a hit are left out; they make up all but 4.5% or so of the library.

SMILES	OX1R antag-1	OX1R antag-2	GPR7 antag	TAAR1 antagonist	TAAR1 agonist	CHO parental Ca	OX1R Fluo8 conf	CHO Ca counter	OX1R HTRF confirm	CHO-K1 HTRF
CN1CCN(c2ccc(NC(=O)c3cc4ccccc4o3)cc2)CC1	-30.9	12.2	-15.2	1.8	8.3	-6.4	nt	nt	nt	nt
COc1ccc(CC(=O)NC2CCSc3ccccc32)c(OC)c1 (configuration not stated)	-16.6	29.6	8.9	2.4	2.9	-8.4	nt	nt	nt	nt
CCn1c(SCC(=O)Nc2ccc3c(c2)c2ccccc2n3CC)nnc1-c1ccco1	64.3*	81.4*	11.6	-5.9	-0.1	-22.9	35.0*	-10.3	83.3*	2.7
COc1cccc(OC)c1C(=O)Nc1cccc(-n2cnnn2)c1	26.0	88.0*	0.5	3.1	0.9	-18.5	28.1	-5.4	80.1*	-0.1
N#CC1=C(N)SC(N)=C(C#N)C1CCc1ccccc1	-3.2	36.5	-0.3	37.0	30.0	16.6	nt	nt	nt	nt
COC(=O)C1=C(C)N(Cc2ccc(Br)cc2)C(=S)NC1c1cccc(F)c1 (configuration not stated)	nt	nt	nt	35.8	3.0	nt	nt	nt	nt	nt
CC(C)(C)NC(=O)CN(Cc1cccs1)C(=O)C1COc2ccccc2O1 (configuration not stated)	-35.5	12.1	-1.1	12.2	3.5	-10.4	nt	nt	nt	nt
CC1(C(=O)Nc2ccc3c(c2)OCO3)CCN1C(=O)CCc1ccc(Cl)cc1Cl (configuration not stated)	nt	nt	nt	-7.0	0.9	nt	nt	nt	nt	nt
O=C1NCC(c2ccccc2)C1C(=O)N/N=C\c1ccc(-c2cccc(Cl)c2Cl)o1 (configuration not stated)	86.7*	100.7*	-7.3	28.0	17.9	-6.4	69.2*	2.4	86.9*	0.0
CCCCNC(=O)C1C(c2ccccc2)=Nc2ccccc2N1C(=O)c1ccc(C)cc1 (configuration not stated)	nt	nt	nt	-38.3	-0.9	nt	nt	nt	nt	nt
COc1cc(CCC(=O)OCc2nnc(-c3ccccc3)o2)cc(OC)c1OC	-19.9	13.2	-9.0	-6.6	7.6	-25.7	nt	nt	nt	nt
COc1cc(Cl)c(C)cc1Nc1ncccn1	25.1	82.2*	-9.4	-23.9	8.9	-1.6	23.8	-4.3	73.9*	8.1
COc1ccc(C(=O)/C=C/c2cn(CN3CCN(C)CC3)c3ccccc23)cc1	24.5	71.1*	-5.5	nt	nt	-7.0	9.0	-8.5	32.7	6.1
COc1ccc(N=Cc2oc3ccc4ccccc4c3c2O)cc1	24.9	58.2*	-0.8	28.4	16.7	14.2	26.9	20.5	66.9*	11.8
CSc1nc2ccc3nc(NC(=O)c4cccs4)sc3c2s1	56.4*	81.0*	-6.0	8.8	8.4	-13.5	84.8*	-8.6	94.8*	9.1
OC(c1ccccc1)(c1ccccc1)C1CCN(CCCOc2cccc(C(F)(F)F)c2)CC1	nt	nt	nt	35.8	31.9	nt	nt	nt	nt	nt
Cc1ccc(N=C2NC(=O)/C(=C/c3cccn3C)S2)cc1C	57.5*	78.8*	-5.1	-0.2	0.3	-32.9	62.0*	-16.4	86.8*	6.9
CN(Cc1ccccc1)C(=O)CSc1nnc(-c2ccco2)n1-c1ccccc1	38.0	41.1*	-9.1	4.1	0.6	-9.2	9.9	-18.2	43.9	7.2
O=C(COC(=O)c1cc(-c2cccs2)nc2ccccc12)NC1CCS(=O)(=O)C1 (configuration not stated)	42.1*	84.4*	-9.9	27.1	17.5	-6.5	33.1*	8.3	84.0*	6.2
CC(=O)Nc1cccc(-c2nc3ccccc3s2)c1	26.1	76.0*	-5.6	5.6	2.6	-24.1	6.4	-6.8	54.0	0.8
COc1ccc(CCNc2cc(=O)[nH]c(N)n2)cc1	76.0*	86.1*	-4.3	nt	nt	-3.7	11.5	1.8	55.3*	6.1
CC(C)(C)C(=O)Nc1sc2c(c1-c1nc3ccccc3[nH]1)CCCC2	79.6*	55.8*	-5.7	-8.3	4.1	-28.5	13.9	-8.4	55.6*	1.3
COC(=O)C(C(C)=O)C1=C/C(=N\S(=O)(=O)c2ccc(C)cc2)c2ccccc2C1=O (configuration not stated)	96.7*	106.4*	-10.1	nt	nt	-9.2	50.2*	-12.3	93.7*	1.2
COc1cc(C(C)=O)ccc1OCC(=O)Nc1ccc(S(=O)(=O)N2CCCCC2)cc1	nt	nt	nt	19.4	5.8	nt	nt	nt	nt	nt
COc1cc(/C=N/NC(=O)CCn2c3ccccc3c3ccccc32)ccc1O	75.4*	53.9*	-5.1	38.5	21.3	8.5	36.5*	2.7	83.1*	-14.8
SMILES	OX1R antag-1	OX1R antag-2	GPR7 antag	TAAR1 antagonist	TAAR1 agonist	CHO parental Ca	OX1R Fluo8 conf	CHO Ca counter	OX1R HTRF confirm	CHO-K1 HTRF
CCn1c2ccccc2c2cc(NC(=O)c3cc(OC)cc(OC)c3)ccc21	81.3*	85.4*	-3.9	-8.4	-0.9	-14.6	96.2*	-13.3	89.2*	-11.1
Cc1ccc(S(=O)(=O)N(C)c2ccc(OCC(=O)Nc3ccc(S(C)(=O)=O)cc3)cc2)cc1	nt	nt	nt	35.8	13.5	nt	nt	nt	nt	nt
N#C/C(=N\Nc1ccc(Cl)cc1)C(=N)N1CCCCCC1	24.4	17.3	6.5	-10.7	11.1	10.6	-3.1	-1.6	nt	nt
CC1CC(C)CN(C(=S)SCc2nc(N)nc(Nc3ccccc3)n2)C1 (configuration not stated)	40.5*	74.7*	-5.7	-34.2	2.6	-29.7	47.9*	-13.9	76.9*	3.6
CCC(=O)N/C(=N/c1nc(C)cc(C)n1)Nc1ccccc1	-14.4	13.3	18.7	-5.8	-2.7	-25.6	nt	nt	nt	nt
CC(NCC(=O)Nc1ccccc1C(=O)NC1CC1)c1ccc(F)cc1F (configuration not stated)	57.1*	68.5*	nt	16.0	9.2	-16.1	44.4*	-7.4	87.2*	1.8
CCn1c(SCC(=O)Nc2cc3oc4ccccc4c3cc2OC)nnc1-c1cccs1	50.1*	83.0*	-3.3	-4.5	0.9	-25.1	49.1*	-11.5	89.0*	6.4
CCCCC1O[C@@H](C)[C@@H]2CN3CCc4c([nH]c5ccccc45)[C@@H]3C[C@@H]2N1C (some centres not stated)	nt	nt	nt	-22.6	1.5	nt	nt	nt	nt	nt
COc1cccc(-c2cc(C(=O)Nc3ccccc3SC)no2)c1	75.7*	60.5*	-5.8	13.8	11.9	-17.8	70.8*	-7.2	94.6*	13.2
COc1ccc(N(CC(=O)NC(C)c2ccccc2)S(=O)(=O)c2c(C)noc2C)cc1 (configuration not stated)	44.1	67.4*	-13.0	-9.6	-1.8	-22.7	17.6	-9.7	65.5*	-2.7
Nc1cccc(C#Cc2ccc3c(=O)c4ccccc4oc3c2)c1	51.5*	72.4*	nt	39.5	11.9	-33.3	11.9	99.0*	49.5	8.4
Cc1nc([N+](=O)[O-])cn1CC(=O)c1ccccc1	-6.1	21.2	-19.2	-12.6	0.9	2.3	nt	nt	nt	nt
CCOC(=O)c1c(C)[nH]c(C(=O)COC(=O)C2CC(=O)N(Cc3ccccc3)C2)c1C (configuration not stated)	-6.5	5.1	-0.6	8.5	8.8	-7.6	nt	nt	nt	nt
